Test results: ChEMBL document CHEMBL1149562, “Identification and optimization of novel 1,3,4-oxadiazole EP1 receptor antagonists” (Bioorg Med Chem Lett, 2007)

Experiments:
[1] = biological target: T1, Prostaglandin E2 receptor EP1 subtype (Homo sapiens, UniProt P34995); assay: Antagonist activity at human recombinant EP1 receptor expressed in CHO cells assessed as inhibition of PGE2-induced calcium mobilization by FLIPR; type: functional, cell-based
T1 sequence (P34995 whole entry): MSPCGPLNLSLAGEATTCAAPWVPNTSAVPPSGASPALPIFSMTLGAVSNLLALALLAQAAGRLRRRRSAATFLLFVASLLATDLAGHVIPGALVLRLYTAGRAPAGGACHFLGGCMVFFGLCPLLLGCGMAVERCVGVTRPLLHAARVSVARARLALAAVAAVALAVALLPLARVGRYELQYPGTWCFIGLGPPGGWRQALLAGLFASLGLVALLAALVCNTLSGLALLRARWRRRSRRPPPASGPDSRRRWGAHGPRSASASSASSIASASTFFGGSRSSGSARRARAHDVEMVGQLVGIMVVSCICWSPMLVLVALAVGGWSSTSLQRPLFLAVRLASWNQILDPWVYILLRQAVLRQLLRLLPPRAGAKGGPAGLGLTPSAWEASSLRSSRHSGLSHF
Method in brief: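 Functional antagonism in CHO cells expressing recombinant human EP1 receptor; blockade of PGE2-driven intracellular Ca2+ mobilization read by FLIPR, reported as pKi. Values are means of at least three experiments, with some from two.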

[2] = biological target: T1, Prostaglandin E2 receptor EP1 subtype; assay: Displacement of [3H]PGE2 from human recombinant EP1 receptor expressed in CHO cell membrane; type: cell membranes
Method in brief: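 Radioligand binding using [3H]-PGE2 on membranes of CHO cells expressing recombinant human EP1 receptor; affinity expressed as pIC50. Values are means of at least three experiments.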

Ki [1] | IC50 ([2]; read-out: Log IC50 (converted)) | IC50 ([2]; read-out: IC50) | Structure (SMILES)
398 nM | 79.4 nM | – | Cc1ccc(S(=O)(=O)N(Cc2nnc(Cc3ccccc3Cl)o2)c2cccc(Cl)c2C)cc1
63.1 nM | 7.94 nM | – | COc1ccc(Nc2nnc(CN(c3cccc(Cl)c3Cl)S(=O)(=O)c3ccc(C(F)(F)F)cc3)o2)cc1
63.1 nM | 20 nM | – | COc1ccc(Cc2nnc(CN(c3cccc(Cl)c3Cl)S(=O)(=O)c3ccc(Cl)cc3)o2)cc1
31.6 nM | 6.31 nM | – | CCOc1ccc(Cc2nnc(CN(c3cccc(Cl)c3Cl)S(=O)(=O)c3ccc(C)cc3)o2)cc1
39.8 nM | 6.31 nM | – | COc1ccc(Cc2nnc(CN(c3cccc(Cl)c3C)S(=O)(=O)c3ccc(C)cc3)o2)cc1
501 nM | 316 nM | – | Cc1ccc(S(=O)(=O)N(Cc2nnc(Cc3cccc(F)c3)o2)c2cccc(Cl)c2C)cc1
– | 7.94 nM | – | CCc1ccccc1N(CC(=O)NCCc1ccc(OC)c(OC)c1)S(=O)(=O)c1ccc(C)cc1
20 nM | 12.6 nM | – | Cc1ccc(S(=O)(=O)N(Cc2nnc(Cc3ccc(N(C)C)cc3)o2)c2cccc(Cl)c2C)cc1
398 nM | 63.1 nM | – | COc1ccc(Cc2nnc(CN(c3cccc(C(F)(F)F)c3C)S(=O)(=O)c3ccc(C)cc3)o2)cc1
50.1 nM | 39.8 nM | – | COc1ccc(Nc2nnc(CN(c3cccc(Cl)c3Cl)S(=O)(=O)c3ccc(C)cc3)o2)cc1
631 nM | – | 126 nM | CCc1ccccc1N(Cc1nnc(Cc2ccc(OC)cc2)o1)S(=O)(=O)c1ccc(C)cc1
501 nM | 63.1 nM | – | Cc1ccc(S(=O)(=O)N(Cc2nnc(Cc3c(Cl)cccc3Cl)o2)c2cccc(Cl)c2C)cc1

The remaining lines, values behind:

Structure (SMILES) | Ki [1] | IC50 ([2]; read-out: Log IC50 (converted)) | IC50 ([2]; read-out: IC50)
CCOc1ccc(Cc2nnc(CN(c3cccc(Cl)c3Cl)S(=O)(=O)c3ccc(C(F)(F)F)cc3)o2)cc1 | 6.31 nM | 2.51 nM | –
Cc1ccc(S(=O)(=O)N(Cc2nnc(Cc3ccc(Cl)cc3Cl)o2)c2cccc(Cl)c2C)cc1 | 1000 nM | 63.1 nM | –
COc1ccc(Cc2nnc(CN(c3cccc(Cl)c3Cl)S(=O)(=O)c3ccc(C)cc3)o2)cc1 | 39.8 nM | 7.94 nM | –
COc1ccc(Nc2nnc(CN(c3cccc(Cl)c3C)S(=O)(=O)c3ccc(C)cc3)o2)cc1 | 79.4 nM | 31.6 nM | –
CCOc1ccc(Cc2nnc(CN(c3cccc(Cl)c3C)S(=O)(=O)c3ccc(C)cc3)o2)cc1 | 50.1 nM | 3.98 nM | –
CCc1ccccc1N(Cc1nnc(Cc2ccc(Cl)cc2)o1)S(=O)(=O)c1ccc(C)cc1 | 316 nM | 398 nM | –
Cc1ccc(S(=O)(=O)N(CC(=O)NCCc2ccc(Cl)cc2)c2ccccc2C)cc1 | – | 251 nM | –
COc1ccc(NCc2nnc(CN(c3cccc(Cl)c3C)S(=O)(=O)c3ccc(C)cc3)o2)cc1 | 79.4 nM | 20 nM | –
Cc1ccc(S(=O)(=O)N(Cc2nnc(Cc3cccc(Cl)c3)o2)c2cccc(Cl)c2C)cc1 | 2000 nM | 158 nM | –
Cc1ccc(S(=O)(=O)N(Cc2nnc(Cc3ccccc3F)o2)c2cccc(Cl)c2C)cc1 | 631 nM | 501 nM | –
CCOc1ccc(Cc2nnc(CN(c3ccccc3CC)S(=O)(=O)c3ccc(C)cc3)o2)cc1 | 39.8 nM | 126 nM | –
CCc1ccccc1N(CC(=O)NCc1ccc(OC)cc1)S(=O)(=O)c1ccc(C)cc1 | – | – | 25 nM
CCc1ccccc1N(Cc1nnc(CNc2ccc(OC)cc2)o1)S(=O)(=O)c1ccc(C)cc1 | 794 nM | 501 nM | –
CCc1ccccc1N(Cc1nnc(Oc2ccc(OC)cc2)o1)S(=O)(=O)c1ccc(C)cc1 | 100 nM | > 1000 nM | –
CCc1ccccc1N(Cc1nnc(COc2ccc(OC)cc2)o1)S(=O)(=O)c1ccc(C)cc1 | 126 nM | 25.1 nM | –
CCc1ccccc1N(CC(=O)OCc1ccc(OC)cc1)S(=O)(=O)c1ccc(C)cc1 | – | – | 63 nM
Cc1ccc(S(=O)(=O)N(Cc2nnc(Cc3ccc(C(F)(F)F)cc3)o2)c2cccc(Cl)c2C)cc1 | 158 nM | 50.1 nM | –
Cc1ccc(S(=O)(=O)N(Cc2nnc(Cc3ccc(F)cc3)o2)c2cccc(Cl)c2C)cc1 | 501 nM | 200 nM | –
CCc1ccccc1N(Cc1nnc(Cc2ccccc2)o1)S(=O)(=O)c1ccc(C)cc1 | 398 nM | 1000 nM | –
